Values after ≈ are worked out from the molar mass of the structure shown.
Key:
Type in all cases: functional
Streptococcus pneumoniae = assay: Antibacterial activity against Streptococcus pneumoniae by agar dilution method
Summary of the method: (§1)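 Read-out is the minimum inhibitory concentration (MIC), determined by a conventional agar dilution procedure against a panel of Gram-positive and Gram-negative bacteria.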

Haemophilus influenzae = assay: Antibacterial activity against Haemophilus influenzae by agar dilution method; summary of the method: as §1
Staphylococcus aureus [1] = assay: Antibacterial activity against quinoline-susceptible methicillin-resistant Staphylococcus aureus by agar dilution method
Summary of the method: (§2)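 Read-out is the minimum inhibitory concentration (MIC), found by a conventional agar dilution procedure.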

Moraxella catarrhalis = assay: Antibacterial activity against Moraxella catarrhalis by agar dilution method; summary of the method: as §1
Staphylococcus aureus [2] = assay: Antibacterial activity against quinoline-resistant methicillin-resistant Staphylococcus aureus by agar dilution method; summary of the method: as §2
Escherichia coli [3] = assay: Antibacterial activity against Escherichia coli with AcrAB efflux system by agar dilution method
Enterococcus faecalis = assay: Antibacterial activity against Enterococcus faecalis by agar dilution method; summary of the method: as §1
Staphylococcus aureus [4] = assay: Antibacterial activity against quinoline-intermediate methicillin-resistant Staphylococcus aureus by agar dilution method; summary of the method: as §2
Pseudomonas aeruginosa = assay: Antibacterial activity against Pseudomonas aeruginosa by agar dilution method; summary of the method: as §1
Escherichia coli [5] = assay: Antibacterial activity against Escherichia coli without AcrAB efflux system by agar dilution method

Row | Compound | MIC (Streptococcus pneumoniae) | MIC (Haemophilus influenzae) | MIC (Staphylococcus aureus [1]) | MIC (Moraxella catarrhalis) | MIC (Staphylococcus aureus [2]) | MIC (Escherichia coli [3]) | MIC (Enterococcus faecalis) | MIC (Staphylococcus aureus [4]) | MIC (Pseudomonas aeruginosa) | MIC (Escherichia coli [5])
1 | COc1ccc(NC2CN(c3c(F)cc4c(=O)c(C(=O)O)cn(C5CC5)c4c3F)C2)cc1 | 0.063 µg/mL (≈ 0.143 µM) | ≤ 0.008 µg/mL | 0.031 µg/mL (≈ 0.0702 µM) | 0.031 µg/mL (≈ 0.0702 µM) | 16 µg/mL (≈ 36.2 µM) | 0.25 µg/mL (≈ 0.566 µM) | 0.25 µg/mL (≈ 0.566 µM) | 0.25 µg/mL (≈ 0.566 µM) | 4 µg/mL (≈ 9.06 µM) | 0.031 µg/mL (≈ 0.0702 µM)
2 | O=C(O)c1cn(C2CC2)c2c(F)c(N3CC(Nc4ccc(Cl)cc4)C3)c(F)cc2c1=O | 0.5 µg/mL (≈ 1.12 µM) | ≤ 0.008 µg/mL | 0.063 µg/mL (≈ 0.141 µM) | 0.063 µg/mL (≈ 0.141 µM) | 16 µg/mL (≈ 35.9 µM) | 1 µg/mL (≈ 2.24 µM) | 1 µg/mL (≈ 2.24 µM) | 1 µg/mL (≈ 2.24 µM) | > 16 µg/mL | 0.125 µg/mL (≈ 0.28 µM)
3 | Cn1nnnc1Sc1c(F)cc2c(=O)c(C(=O)O)cn(C3CC3)c2c1F | > 16 µg/mL | 0.125 µg/mL (≈ 0.33 µM) | 16 µg/mL (≈ 42.2 µM) | 4 µg/mL (≈ 10.5 µM) | > 16 µg/mL | 16 µg/mL (≈ 42.2 µM) | > 16 µg/mL | > 16 µg/mL | > 16 µg/mL | 1 µg/mL (≈ 2.64 µM)
4 | O=C(O)c1cn(C2CC2)c2c(F)c(N3CC(N(Cc4ccccc4)Cc4ccccc4)C3)c(F)cc2c1=O | > 64 µg/mL | 8 µg/mL (≈ 15.5 µM) | > 64 µg/mL | > 64 µg/mL | > 64 µg/mL | > 64 µg/mL | > 64 µg/mL | > 64 µg/mL | > 64 µg/mL | 64 µg/mL (≈ 124 µM)
5 | O=C(O)c1cn(C2CC2)c2c(F)c(N3CC(Nc4ccccc4)C3)c(F)cc2c1=O | 0.25 µg/mL (≈ 0.608 µM) | ≤ 0.008 µg/mL | 0.016 µg/mL (≈ 0.0389 µM) | 0.016 µg/mL (≈ 0.0389 µM) | 32 µg/mL (≈ 77.8 µM) | 0.25 µg/mL (≈ 0.608 µM) | 0.25 µg/mL (≈ 0.608 µM) | 0.5 µg/mL (≈ 1.22 µM) | 4 µg/mL (≈ 9.72 µM) | 0.031 µg/mL (≈ 0.0754 µM)
6 | Cn1nnnc1SC1CN(c2c(F)cc3c(=O)c(C(=O)O)cn(C4CC4)c3c2F)C1 | 2 µg/mL (≈ 4.6 µM) | < 0.008 µg/mL | 0.125 µg/mL (≈ 0.288 µM) | 0.063 µg/mL (≈ 0.145 µM) | > 32 µg/mL | 1 µg/mL (≈ 2.3 µM) | 1 µg/mL (≈ 2.3 µM) | 2 µg/mL (≈ 4.6 µM) | 8 µg/mL (≈ 18.4 µM) | 0.125 µg/mL (≈ 0.288 µM)
7 | O=C(O)c1cn(C2CC2)c2c(F)c(N3CC(Sc4ncccn4)C3)c(F)cc2c1=O | 1 µg/mL (≈ 2.32 µM) | ≤ 0.008 µg/mL | 0.063 µg/mL (≈ 0.146 µM) | 0.063 µg/mL (≈ 0.146 µM) | 32 µg/mL (≈ 74.3 µM) | 1 µg/mL (≈ 2.32 µM) | 0.25 µg/mL (≈ 0.581 µM) | 1 µg/mL (≈ 2.32 µM) | 8 µg/mL (≈ 18.6 µM) | 1 µg/mL (≈ 2.32 µM)
8 | Cc1ccc(SC2CN(c3c(F)cc4c(=O)c(C(=O)O)cn(C5CC5)c4c3F)C2)cc1 | 32 µg/mL (≈ 72.3 µM) | 0.25 µg/mL (≈ 0.565 µM) | 2 µg/mL (≈ 4.52 µM) | 2 µg/mL (≈ 4.52 µM) | > 32 µg/mL | 32 µg/mL (≈ 72.3 µM) | 16 µg/mL (≈ 36.2 µM) | 32 µg/mL (≈ 72.3 µM) | > 32 µg/mL | 32 µg/mL (≈ 72.3 µM)
9 | Cc1ccc(NC2CN(c3c(F)cc4c(=O)c(C(=O)O)cn(C5CC5)c4c3F)C2)cc1 | 0.5 µg/mL (≈ 1.18 µM) | ≤ 0.008 µg/mL | 0.031 µg/mL (≈ 0.0729 µM) | 0.031 µg/mL (≈ 0.0729 µM) | 16 µg/mL (≈ 37.6 µM) | 0.5 µg/mL (≈ 1.18 µM) | 0.5 µg/mL (≈ 1.18 µM) | 0.5 µg/mL (≈ 1.18 µM) | 16 µg/mL (≈ 37.6 µM) | 0.063 µg/mL (≈ 0.148 µM)
10 | O=C(O)c1cn(C2CC2)c2c(F)c(N3CC(Sc4nc5ccccc5o4)C3)c(F)cc2c1=O | 2 µg/mL (≈ 4.26 µM) | 0.5 µg/mL (≈ 1.07 µM) | 1 µg/mL (≈ 2.13 µM) | 0.5 µg/mL (≈ 1.07 µM) | 32 µg/mL (≈ 68.2 µM) | 8 µg/mL (≈ 17 µM) | 2 µg/mL (≈ 4.26 µM) | 2 µg/mL (≈ 4.26 µM) | > 32 µg/mL | 8 µg/mL (≈ 17 µM)
11 | CCOC(=O)c1ccc(NC2CN(c3c(F)cc4c(=O)c(C(=O)O)cn(C5CC5)c4c3F)C2)cc1 | 0.125 µg/mL (≈ 0.259 µM) | ≤ 0.008 µg/mL | 0.031 µg/mL (≈ 0.0641 µM) | 0.125 µg/mL (≈ 0.259 µM) | > 16 µg/mL | 2 µg/mL (≈ 4.14 µM) | 2 µg/mL (≈ 4.14 µM) | 1 µg/mL (≈ 2.07 µM) | > 16 µg/mL | 0.25 µg/mL (≈ 0.517 µM)
12 | O=C(O)c1cn(C2CC2)c2c(F)c(N3CC(Sc4nc5ccccc5s4)C3)c(F)cc2c1=O | 4 µg/mL (≈ 8.24 µM) | 0.5 µg/mL (≈ 1.03 µM) | 1 µg/mL (≈ 2.06 µM) | 0.5 µg/mL (≈ 1.03 µM) | 32 µg/mL (≈ 65.9 µM) | 8 µg/mL (≈ 16.5 µM) | 4 µg/mL (≈ 8.24 µM) | 4 µg/mL (≈ 8.24 µM) | > 32 µg/mL | 8 µg/mL (≈ 16.5 µM)
13 | Cn1cnnc1SC1CN(c2c(F)cc3c(=O)c(C(=O)O)cn(C4CC4)c3c2F)C1 | 2 µg/mL (≈ 4.61 µM) | ≤ 0.008 µg/mL | 0.25 µg/mL (≈ 0.577 µM) | 0.123 µg/mL (≈ 0.284 µM) | > 16 µg/mL | 1 µg/mL (≈ 2.31 µM) | 1 µg/mL (≈ 2.31 µM) | 4 µg/mL (≈ 9.23 µM) | 8 µg/mL (≈ 18.5 µM) | 0.25 µg/mL (≈ 0.577 µM)
14 | O=C(O)c1cn(C2CC2)c2cc(N3CCNCC3)c(F)cc2c1=O [CIPROFLOXACIN] | 4 µg/mL (≈ 12.1 µM) | ≤ 0.008 µg/mL | 1 µg/mL (≈ 3.02 µM) | 0.063 µg/mL (≈ 0.19 µM) | > 64 µg/mL | ≤ 0.008 µg/mL | 2 µg/mL (≈ 6.04 µM) |  |  | ≤ 0.008 µg/mL
15 | COc1c(N2CCNC(C)C2)c(F)cc2c(=O)c(C(=O)O)cn(C3CC3)c12 (stereo not given) [GATIFLOXACIN] | 0.5 µg/mL (≈ 1.33 µM) | ≤ 0.008 µg/mL | 0.25 µg/mL (≈ 0.666 µM) | 0.063 µg/mL (≈ 0.168 µM) | > 128 µg/mL | 0.063 µg/mL (≈ 0.168 µM) | 1 µg/mL (≈ 2.66 µM) | 2 µg/mL (≈ 5.33 µM) | 1 µg/mL (≈ 2.66 µM) | 0.063 µg/mL (≈ 0.168 µM)
16 | C[C@H]1COc2c(N3CCN(C)CC3)c(F)cc3c(=O)c(C(=O)O)cn1c23.C[C@H]1COc2c(N3CCN(C)CC3)c(F)cc3c(=O)c(C(=O)O)cn1c23.O [LEVOFLOXACIN] |  | ≤ 0.008 µg/mL | 0.5 µg/mL | 0.063 µg/mL | > 128 µg/mL |  | 2 µg/mL | 4 µg/mL | 0.5 µg/mL | 

— ChEMBL document CHEMBL1146325, “Synthesis and antibacterial activities of new quinolone derivatives utilizing 1-azabicyclo[1.1.0]butane” (2007)
